The structures appear in SMILES notation. Activity calls are given as the source filed them.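 The calls were made as follows, unless noted: active = viability at or below 10% of carrier control in both of two separate runs; inconclusive = viability at or below 10% in only one of the two runs; inactive = the rest.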

A short description of experiment [1]: reduced viability of SK-BR-3 breast cancer cells – cell-based, 24 h, human, pilot screen (AID 572).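 Also: compound exposure lasted between 18 and 24 h rather than exactly 24 h; 100% = carrier-treated control wells.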 As to conditions: SK-BR-3 viability, CellTiter-Glo luminescence, at 10 µM, stronger effect = lower value. On the technique in general: ATP-based viability assays read luminescence as a measure of living cells.
Experiment [2] in a line: HUVEC growth inhibition – cell-based, human, primary screen (AID 575;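 active = viability at or below 30% in both replicate assays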;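 also: 100% = median of untreated cell wells with 0.1% DMSO on each plate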). The note with it: HUVEC proliferation, CellTiter-Glo luminescence, 72 h; at 10 µM; stronger effect = lower value. Summed up:
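Material: primary human umbilical vein endothelial cells / Schedule: 72 h exposure, 37 °C, 5% CO2, 30 min RT equilibration / Signal: ATP-based CellTiter-Glo luminescent read / Read-out basis: percent of median DMSO-control luminescence / Control set: 32 DMSO-only cell-control wells (high), 32 MePR drug-control wells (low) per plate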

Experiment [3] can be described thus: H69AR cell proliferation blockers – human, duplicate replicates, primary screen (AID 580;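 active = viability at or under a set limit in both replicates, limit being median viability minus 3 SD, cut at about 48% in these data, passing the limit was not always enough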;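 also: 100% = mean luminescence of untreated wells and 0% = no signal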). As to conditions: H69AR lung tumor cells viability, ATP luminescence, 72 h; at 10 µM; stronger effect = lower value.
Experiment [4] in a line: MRP1 drug-resistance reversers in H69AR cells – cell-based, doxorubicin co-treatment, pilot screen (AID 601;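 active = viability loss from added drug above about 55%, and viability with drug at most 40%, in both replicates, limit read from the data, passing the limit was not always enough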). The note with it: CellTiter-Glo, 72 h, at 10 µM; for differential viability (reversal): stronger effect = higher value.
A short description of experiment [5]: yeast transport mutant growth inhibition pilot in 384-well plates, post-Golgi transport modulator project (AID 636; in the data active = inhibition above about 31%). As to conditions: absorbance 615 nm, about 18 h, stronger effect = higher value.
The nature of experiment [6]: growth suppression of yeast trafficking mutant, preliminary HTS, modulators of trafficking downstream of Golgi apparatus project, 1536-format plate, OD 615 nm (AID 637; in the data active = inhibition above about 30%). As to conditions: yeast transport mutant growth, absorbance 615 nm, 18 h; stronger effect = higher value.
Where [7] appears, read: H69AR cells + 2 uM doxorubicin, measured here: viability with 2 uM doxorubicin, stronger effect = lower value.
[8] abbreviates: H69AR cells, compound alone cytotoxicity.

One may read the viability as a read-out of living cells in per cent, often relative to untreated cells. A word on the inhibition: it is the drop in the measured response relative to a control, in per cent. `COc1ccc(-c2nnnn2C)cc1S(=O)(=O)NCc1ccccc1`: the viability in experiment [1] was 93.5% (inactive); in experiment [2], 117% (inactive); in experiment [3], 95.7% (inactive); in experiment [4] (setting [7]), 91.1%; in experiment [4] (setting [8]), 95.7%. Besides, the differential viability (reversal) in experiment [4] (H69AR cells + 2 uM doxorubicin) was 4.64% (inactive). Moreover, the inhibition in experiment [5] was -0.26% (inactive); in experiment [6], -2.17% (inactive).
Take `CCOc1nc(-c2ccccc2O)nc2ccccc12`: the viability was 68% (inactive) in experiment [1]; 108% (inactive) in experiment [2]; 100% (inactive) in experiment [3]; 99.5% in experiment [4] (setting [7]); 100% in experiment [4] (setting [8]). In addition, in experiment [4] (H69AR cells + 2 uM doxorubicin), the differential viability (reversal) is 0.64% (inactive). Also, the figures for the inhibition in experiment [5] and in experiment [6] were 1.23% (inactive) and 0.55% (inactive), respectively.
As for `Cc1csc(SCCn2c(N3CCCC3)nc3c2c(=O)[nH]c(=O)n3C)n1`, the viability in experiment [1] is 94% (inactive); in experiment [2] it was 105% (inactive); in experiment [3] it was 100% (inactive); in experiment [4] (setting [7]), 105%; in experiment [4] (setting [8]) it was 100%. For the same compound, in experiment [4] (H69AR cells + 2 uM doxorubicin), the differential viability (reversal) was -4.86% (inactive). Also, the inhibition in experiment [5] is -1.49% (inactive); in experiment [6] it was -2.55% (inactive).
`CC1(C)CC(=O)C=C(NCc2ccncc2)C1`: the viability in experiment [1] is 89% (inactive); in experiment [2] it was 113% (inactive); in experiment [3] it was 98.6% (inactive); in experiment [4] (setting [7]) it was 125%; in experiment [4] (setting [8]), 98.6%. In addition, the differential viability (reversal) in experiment [4] (H69AR cells + 2 uM doxorubicin) is -26.3% (inactive). The inhibition was -2.3% (inactive) in experiment [5] and -3.45% (inactive) in experiment [6].
On to `CC(=O)Nc1ccc(S(=O)(=O)N(C2=NCC(C)S2)c2ccccc2)cc1` (centres undefined), for which the viability is 85% (inactive) in experiment [1]; 80.3% (inactive) in experiment [2]; 91.7% (inactive) in experiment [3]; 89.8% in experiment [4] (setting [7]); 91.7% in experiment [4] (setting [8]). Also, the differential viability (reversal) in experiment [4] (H69AR cells + 2 uM doxorubicin) is 1.89% (inactive). The values for the inhibition in experiment [5] and in experiment [6] were -2.47% (inactive) and -4.35% (inactive), respectively.
Consider `CN(C)c1nc(OCCOC(=O)Nc2ccc(Cl)cc2Cl)nc(N(C)C)n1`, for which the viability in experiment [1] was 70% (inactive); in experiment [2], 103% (inactive); in experiment [3], 96.3% (inactive); in experiment [4] (setting [7]), 79.9%; in experiment [4] (setting [8]), 96.3%. Also, the differential viability (reversal) in experiment [4] (H69AR cells + 2 uM doxorubicin) was 16.4% (inactive). The values for the inhibition in experiment [5] and in experiment [6] were -5.21% (inactive) and 2.91% (inactive), respectively.
Regarding `O=C(CSCc1cccs1)N1CCCC1`, the viability in experiment [1] is 115% (inactive); in experiment [2], 93.6% (inactive); in experiment [3], 104% (inactive); in experiment [4] (setting [7]) it was 90.6%; in experiment [4] (setting [8]) it was 104%. For the same compound, the differential viability (reversal) in experiment [4] (H69AR cells + 2 uM doxorubicin) was 13.8% (inactive). Further, the inhibition in experiment [5] is -0.91% (inactive); in experiment [6], 5.41% (inactive).
Regarding `CCn1cc(C2Nc3ccccc3C(=O)N2O)c(C)n1` (centres undefined), the viability was 93% (inactive) in experiment [1]; 126% (inactive) in experiment [2]; 90% (inactive) in experiment [3]; 90.5% in experiment [4] (setting [7]); 90% in experiment [4] (setting [8]). Further, in experiment [4] (H69AR cells + 2 uM doxorubicin), the differential viability (reversal) is -0.465% (inactive). The inhibition is -5.27% (inactive) in experiment [5] and -2.91% (inactive) in experiment [6].
Take `Cc1csc(NC(=O)Nc2cccc(Cl)c2)n1`: the viability was 102% (inactive) in experiment [1]; 75% (inactive) in experiment [2]; 98.6% (inactive) in experiment [3]; 90% in experiment [4] (setting [7]); 98.6% in experiment [4] (setting [8]). In experiment [4] (H69AR cells + 2 uM doxorubicin), the differential viability (reversal) is 8.58% (inactive). The results for the inhibition in experiment [5] and in experiment [6] were -3.73% (inactive) and -1.09% (inactive), respectively.
For `CCc1n[nH]c2c1C(=O)CC(C)(C)C2`, the viability in experiment [1] is 73% (inactive); in experiment [2] it was 106% (inactive); in experiment [3], 89.1% (inactive); in experiment [4] (setting [7]), 90.6%; in experiment [4] (setting [8]) it was 89.1%. Also, the differential viability (reversal) in experiment [4] (H69AR cells + 2 uM doxorubicin) was -1.54% (inactive). Moreover, the inhibition is 2% (inactive) in experiment [5] and 6% (inactive) in experiment [6].
Take `CC(C)CN(CC(C)C)c1nc(N)c(C#N)c(CC#N)c1C#N`: the viability was 106% (inactive) in experiment [1]; 114% (inactive) in experiment [2]; 86.7% (inactive) in experiment [3]; 73.1% in experiment [4] (setting [7]); 86.7% in experiment [4] (setting [8]). Moreover, the differential viability (reversal) in experiment [4] (H69AR cells + 2 uM doxorubicin) is 13.6% (inactive). Further, the inhibition was -5.6% (inactive) in experiment [5] and -1.27% (inactive) in experiment [6].
Turning to `Cc1csc(NC(=O)c2ccoc2C)n1`, the viability in experiment [1] is 103% (inactive); in experiment [2], 84.6% (inactive); in experiment [3] it was 86.3% (inactive); in experiment [4] (setting [7]) it was 91.8%; in experiment [4] (setting [8]), 86.3%. The differential viability (reversal) in experiment [4] (H69AR cells + 2 uM doxorubicin) is -5.44% (inactive). In addition, the inhibition is -4.66% (inactive) in experiment [5] and -8.39% (inactive) in experiment [6].
For the compound `O=C(CN1CCCN(S(=O)(=O)c2ccc(Br)cc2)CC1)Nc1ccc2c(c1)OCO2`, the viability in experiment [1] is 91% (inactive); in experiment [2], 75% (inactive); in experiment [3], 6.58% (active); in experiment [4] (setting [7]), 16.9%; in experiment [4] (setting [8]), 6.58%. Further, in experiment [4] (H69AR cells + 2 uM doxorubicin), the differential viability (reversal) was -10.3% (inactive). Moreover, the inhibition in experiment [5] is -0.52% (inactive); in experiment [6], 3.77% (inactive).
Turning to `O=C(NCc1ccco1)c1ccccc1Nc1ccc(F)cc1`, the viability was 80% (inactive) in experiment [1]; 97.1% (inactive) in experiment [2]; 79.2% (inactive) in experiment [3]; 73.6% in experiment [4] (setting [7]); 79.2% in experiment [4] (setting [8]). Further, the differential viability (reversal) in experiment [4] (H69AR cells + 2 uM doxorubicin) was 5.57% (inactive). For the same compound, the inhibition was -7.03% (inactive) in experiment [5] and -7.09% (inactive) in experiment [6].
`CCc1ccccc1NC(=O)CSC1=C(C#N)C(c2ccc(O)c(OC)c2)C2=C(CCCC2=O)N1` (centres undefined): the viability in experiment [1] was 112% (inactive); in experiment [2], 105% (inactive); in experiment [3] it was 47.9% (active); in experiment [4] (setting [7]), 78.1%; in experiment [4] (setting [8]), 47.9%. Further, in experiment [4] (H69AR cells + 2 uM doxorubicin), the differential viability (reversal) is -30.2% (inactive). Also, the inhibition in experiment [5] is -8.08% (inactive); in experiment [6], 5.65% (inactive).
In the case of `Cc1nc(N)[nH]c(=O)c1CCC(=O)OCC(C)C`, the viability in experiment [1] was 107% (inactive); in experiment [2] it was 89.7% (inactive); in experiment [3], 91.2% (inactive); in experiment [4] (setting [7]), 93.5%; in experiment [4] (setting [8]), 91.2%. Further, the differential viability (reversal) in experiment [4] (H69AR cells + 2 uM doxorubicin) is -2.31% (inactive). In addition, the inhibition was -0.78% (inactive) in experiment [5] and -0.66% (inactive) in experiment [6].
Regarding `O=C(C1CCCO1)N1CCN(S(=O)(=O)c2ccccc2)CC1` (centres undefined), the viability was 79% (inactive) in experiment [1]; 98.1% (inactive) in experiment [2]; 99.1% (inactive) in experiment [3]; 105% in experiment [4] (setting [7]); 99.1% in experiment [4] (setting [8]). For the same compound, the differential viability (reversal) in experiment [4] (H69AR cells + 2 uM doxorubicin) is -6.22% (inactive). The figures for the inhibition in experiment [5] and in experiment [6] were -6.3% (inactive) and 3.27% (inactive), respectively.
On to `C=CCn1cnc2c(c1=O)c1nc3ccccc3nc1n2-c1ccc(C)cc1`, for which the viability is 105% (inactive) in experiment [1]; 97.2% (inactive) in experiment [2]; 86.9% (inactive) in experiment [3]; 93.7% in experiment [4] (setting [7]); 86.9% in experiment [4] (setting [8]). In addition, the differential viability (reversal) in experiment [4] (H69AR cells + 2 uM doxorubicin) is -6.75% (inactive). For the same compound, the inhibition was -5.48% (inactive) in experiment [5] and -1.61% (inactive) in experiment [6].

(Values after PubChem BioAssay.)
